In ChEMBL document CHEMBL4351018, “Novel phenanthridin-6(5H)-one derivatives as potent and selective BET bromodomain inhibitors: Rational design, synthesis and biological evaluation” (Eur J Med Chem, 2019):
pIC50: −log10 of the molar value.

Tests used:
[1] = Half life in Sprague-Dawley rat at 2.5 mg/kg, iv measured for 0.083 to 24 hrs by LC-MS/MS analysis; format: ADME, organism-based; settings: in vivo
A549 [2] = experiment: Induction of apoptosis in human A549 cells assessed as viable cells at 3.0 uM incubated for 48 hrs by annexin V-FITC/PI double staining based flow cytometric analysis (reference value: 98.2%); format: functional; settings: A549, 48 h, read-out: Activity
A549 [3] = experiment: Induction of apoptosis in human A549 cells assessed as early apoptotic cells at 0.3 uM incubated for 48 hrs by annexin V-FITC/PI double staining based flow cytometric analysis (reference value: 1.76%); format: functional
[4] = Half life in Sprague-Dawley rat at 10 mg/kg, po measured for 0.083 to 24 hrs by LC-MS/MS analysis; format: ADME, organism-based; settings: in vivo
A549 [5] = experiment: Induction of cell cycle arrest in human A549 cells assessed as increase in accumulation at M phase incubated for 48 hrs by BrdU/PI staining based flow cytometric analysis; format: functional
Method in brief: (§1)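 Subconfluent A549 cells exposed 48 h to 0.3–5.0 μM with DMSO vehicle control. Pulse-labelled with 10 μM BrdU for 30 min at 37 °C before harvest. Fixed in 70% ethanol, denatured in 2 M HCl, neutralised, then stained with fluorescein anti-BrdU antibody and propidium iodide. Analysed by flow cytometry with 488 nm excitation.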

A549 [6] = experiment: Induction of cell cycle arrest in human A549 cells assessed as increase in accumulation at G1 phase incubated for 48 hrs by BrdU/PI staining based flow cytometric analysis; format: functional; method in brief: as §1
A549 [7] = experiment: Induction of apoptosis in human A549 cells assessed as viable cells at 0.3 uM incubated for 48 hrs by annexin V-FITC/PI double staining based flow cytometric analysis (reference value: 98.2%); format: functional; settings: A549, 48 h, read-out: Activity
[8] = target: Bromodomain testis-specific protein (Homo sapiens) (UniProt Q58F21); experiment: Binding affinity to BRDT bromodomain 2 (unknown origin) at 20 uM by Alpha screen assay relative to control
[9] = Apparent clearance in Sprague-Dawley rat at 10 mg/kg, po measured for 0.083 to 24 hrs by LC-MS/MS analysis; format: ADME, organism-based; settings: in vivo, read-out: CL(app) (converted)
[10] = Cmax in Sprague-Dawley rat at 10 mg/kg, po measured for 0.083 to 24 hrs by LC-MS/MS analysis; format: ADME, organism-based; design: dose 10 mg/kg, route oral; settings: in vivo
A549 [11] = experiment: Induction of cell cycle arrest in human A549 cells assessed as accumulation at […] phase at 3.0 uM incubated for 48 hrs by BrdU/PI staining based flow cytometric analysis; format: functional; method in brief: as §1
[12] = target: Bromodomain-containing protein 4 (Homo sapiens, UniProt O60885); experiment: Binding affinity to recombinant human His-tagged BRD4 bromodomain 2 expressed in […] insect cells using biotinylated H4(1 to 21)K5/8/12/16Ac peptide as substrate at 20 uM preincubated for 30 mins followed by substrate addition and measured after 30 mins by Alpha screen assay relative to control
A549 [13] = experiment: Induction of apoptosis in human A549 cells assessed as necrotic cells at 5.0 uM incubated for 48 hrs by annexin V-FITC/PI double staining based flow cytometric analysis (reference value: 0%); format: functional
[14] = AUC (0 to t) in Sprague-Dawley rat at 10 mg/kg, po measured for 0.083 to 24 hrs by LC-MS/MS analysis; format: ADME, organism-based; design: time 0.083-24 hr, dose 10 mg/kg, route oral; settings: in vivo
[15] = target: Bromodomain-containing protein 3 (Homo sapiens) (UniProt Q15059); experiment: Binding affinity to BRD3 bromodomain 2 (unknown origin) at 20 uM by Alpha screen assay relative to control
A549 [16] = experiment: Inhibition of BET in human A549 cells assessed as downregulation of c-Myc protein expression level incubated for 48 hrs by western blot analysis; format: cell-based
Method in brief: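 A549 cells seeded at 400000 per well, grown overnight in 10% FBS medium, then given serially diluted compound for 48 h. c-Myc in lysates detected with a mouse monoclonal antibody; GAPDH used as loading control.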

[17] = Tmax in Sprague-Dawley rat at 2.5 mg/kg, iv measured for 0.083 to 24 hrs by LC-MS/MS analysis; format: ADME, organism-based; settings: in vivo
[18] = Apparent clearance in Sprague-Dawley rat at 2.5 mg/kg, iv measured for 0.083 to 24 hrs by LC-MS/MS analysis; format: ADME, organism-based; settings: in vivo, read-out: CL(app) (converted)
[19] = Metabolic stability in human liver microsomes assessed as half life at 1 uM measured for 0.025 to 2 hrs in presence of betaNADPH by LC-MS/MS analysis; format: ADME, Microsome
Method in brief: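 1 μM compound incubated at 37 °C with human liver microsomes (0.5 mg/mL), 1.7 mM β-NADPH and 3.3 mM MgCl2 in 0.1 M phosphate buffer pH 7.4, with DMSO below 0.1%. Remaining parent measured by LC-MS/MS; half-life from concentration-time regression.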

A549 [20] = experiment: Induction of apoptosis in human A549 cells assessed as viable cells at 1.0 uM incubated for 48 hrs by annexin V-FITC/PI double staining based flow cytometric analysis (reference value: 98.2%); format: functional; settings: A549, 48 h, read-out: Activity
A549 [21] = experiment: Induction of apoptosis in human A549 cells assessed as early apoptotic cells at 5.0 uM incubated for 48 hrs by annexin V-FITC/PI double staining based flow cytometric analysis (reference value: 1.76%); format: functional
[22] = Tmax in Sprague-Dawley rat at 10 mg/kg, po measured for 0.083 to 24 hrs by LC-MS/MS analysis; format: ADME, organism-based; settings: in vivo
A549 [23] = experiment: Induction of apoptosis in human A549 cells assessed as early apoptotic cells at 3.0 uM incubated for 48 hrs by annexin V-FITC/PI double staining based flow cytometric analysis (reference value: 1.76%); format: functional
[24] = target: Bromodomain-containing protein 3 (Homo sapiens) (UniProt Q15059); experiment: Binding affinity to BRD3 bromodomain 1 (unknown origin) at 20 uM by Alpha screen assay relative to control
A549 [25] = experiment: Induction of apoptosis in human A549 cells assessed as late apoptotic cells at 1.0 uM incubated for 48 hrs by annexin V-FITC/PI double staining based flow cytometric analysis (reference value: 0.039%); format: functional
[26] = target: Bromodomain-containing protein 2 (Homo sapiens) (UniProt P25440); experiment: Binding affinity to BRD2 bromodomain 1 (unknown origin) at 20 uM by Alpha screen assay relative to control
HepG2 = experiment: Antiproliferative activity against human HepG2 cells incubated for 48 hrs by MTT assay; format: functional, cell-based; settings: HepG2, 48 h
Method in brief: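 Cells kept in DMEM or RPMI 1640 with 10% FBS at 37 °C, 5% CO2. MTT added for 4 h at 37 °C, formazan dissolved in DMSO, OD read at 570 nm. Survival % taken relative to blank and control wells. Triplicate runs; IC50 from curve fit.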

A549 [27] = experiment: Induction of cell cycle arrest in human A549 cells assessed as accumulation at […] phase at 5.0 uM incubated for 48 hrs by BrdU/PI staining based flow cytometric analysis; format: functional; method in brief: as §1
A549 [28] = experiment: Induction of apoptosis in human A549 cells assessed as necrotic cells at 0.3 uM incubated for 48 hrs by annexin V-FITC/PI double staining based flow cytometric analysis (reference value: 0%); format: functional
A549 [29] = experiment: Induction of apoptosis in human A549 cells assessed as early apoptotic cells at 1.0 uM incubated for 48 hrs by annexin V-FITC/PI double staining based flow cytometric analysis (reference value: 1.76%); format: functional

Bromodomain-containing protein 3 (Homo sapiens), sequence (Q15059 2-726 limits assumed): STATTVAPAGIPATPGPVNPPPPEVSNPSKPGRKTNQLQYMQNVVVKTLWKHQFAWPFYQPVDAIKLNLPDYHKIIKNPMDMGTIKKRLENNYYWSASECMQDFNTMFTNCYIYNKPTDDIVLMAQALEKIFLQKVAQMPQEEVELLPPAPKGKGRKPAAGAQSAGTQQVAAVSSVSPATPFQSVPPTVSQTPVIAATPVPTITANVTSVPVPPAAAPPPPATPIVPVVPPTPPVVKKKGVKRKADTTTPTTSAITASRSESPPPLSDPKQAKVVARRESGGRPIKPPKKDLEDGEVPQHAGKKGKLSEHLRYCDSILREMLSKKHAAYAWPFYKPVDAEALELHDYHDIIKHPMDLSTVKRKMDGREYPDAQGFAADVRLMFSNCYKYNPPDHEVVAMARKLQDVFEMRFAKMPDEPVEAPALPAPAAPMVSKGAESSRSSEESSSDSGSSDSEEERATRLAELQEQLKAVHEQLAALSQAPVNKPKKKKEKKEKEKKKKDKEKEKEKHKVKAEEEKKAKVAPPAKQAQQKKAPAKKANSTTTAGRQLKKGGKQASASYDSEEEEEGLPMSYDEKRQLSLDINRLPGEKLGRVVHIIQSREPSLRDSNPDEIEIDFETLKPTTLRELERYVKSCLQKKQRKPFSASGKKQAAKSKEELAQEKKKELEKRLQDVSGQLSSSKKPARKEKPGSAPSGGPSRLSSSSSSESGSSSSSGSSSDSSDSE
Bromodomain-containing protein 2 (Homo sapiens), sequence (P25440 whole entry, looked up): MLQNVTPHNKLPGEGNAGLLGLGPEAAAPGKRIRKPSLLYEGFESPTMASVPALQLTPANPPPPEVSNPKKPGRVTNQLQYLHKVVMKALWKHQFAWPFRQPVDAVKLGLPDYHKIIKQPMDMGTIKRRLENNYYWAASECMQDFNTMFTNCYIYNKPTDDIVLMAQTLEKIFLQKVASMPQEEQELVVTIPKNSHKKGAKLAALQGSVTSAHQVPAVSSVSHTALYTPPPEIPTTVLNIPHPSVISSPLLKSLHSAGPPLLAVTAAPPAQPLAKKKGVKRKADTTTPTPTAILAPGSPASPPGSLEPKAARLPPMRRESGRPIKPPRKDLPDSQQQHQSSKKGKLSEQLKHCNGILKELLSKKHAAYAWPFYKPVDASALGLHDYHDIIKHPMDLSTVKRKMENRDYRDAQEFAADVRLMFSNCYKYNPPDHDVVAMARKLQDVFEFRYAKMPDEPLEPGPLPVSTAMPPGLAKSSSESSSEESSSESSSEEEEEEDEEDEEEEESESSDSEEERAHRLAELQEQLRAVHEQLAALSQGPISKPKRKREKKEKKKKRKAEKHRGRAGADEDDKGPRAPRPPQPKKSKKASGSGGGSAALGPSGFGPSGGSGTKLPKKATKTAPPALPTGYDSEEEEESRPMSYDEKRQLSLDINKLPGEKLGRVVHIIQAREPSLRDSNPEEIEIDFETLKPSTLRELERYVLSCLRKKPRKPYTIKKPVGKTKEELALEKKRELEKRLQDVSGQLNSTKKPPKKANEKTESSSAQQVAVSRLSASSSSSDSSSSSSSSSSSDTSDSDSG

Work on `COc1ccc(Cl)cc1S(=O)(=O)Nc1ccc2[nH]c(=O)c3ccccc3c2c1` yielded a half-life [1] of 10.4 h, a viability at 3 µM (A549 [2]) of 24.6% and an Activity (A549 [3]) of 27.7%. For the same molecule, the half-life [4] was 3.87 h, the Activity (A549 [5]) was “Dose-dependent effect” and the Activity (A549 [6]) was “Dose-dependent effect”. For the same molecule, the viability at 0.3 µM (A549 [7]) was 69.6%, the Activity [8] was > 70% and the CL/F [9] was 303 mL/min/kg. For the same molecule, the Cmax [10] was 52.4 ng/mL, the Activity (A549 [11]) was 76.42% and the Activity [12] was > 70%. The Activity (A549 [13]) was 0.036%, the AUC(0-t) [14] was 566 ng·h/mL and the Activity [15] was > 70%. The inhibition (A549 [16]) was “Dose-dependent effect”, the Tmax [17] was 4.98 min and the clearance [18] was 85.8 mL/min/kg. For the same molecule, the half-life at 1 µM [19] was 4.17 h, the viability at 1 µM (A549 [20]) was 46.1% and the Activity (A549 [21]) was 72%. The Tmax [22] was 5.33 h, the Activity (A549 [23]) was 68.3% and the Activity [24] was > 70%. The Activity (A549 [25]) was 6.13%, the Activity [26] was > 70% and the pIC50 (HepG2) was 5.32. For the same molecule, the Activity (A549 [27]) was 81.66%, the Activity (A549 [28]) was 0.02% and the Activity (A549 [29]) was 47.8%.
